Bioassay records deposited in PubChem by several laboratories.
Only some compounds are listed: those with a hit (about 1.1% of all), similar ones and a draw of the others.
Rin1 Abl inh: inhibitors of human Rin1-Abl protein interaction. P00519+Q13671. TR-FRET Rin1/Abl binding, biochemical. inhibition, % at 7.35 µM. 0.4% of 360,000 active. AID 588664; in the data active = inhibition above about 5%, passing the limit was not always enough
ERp5 block: inhibitors of human ERp5; Q15084; ERp5 insulin aggregation, absorbance 650 nm, 90 min; inhibition, % at 9.99 µM; 0.05% of 350,000 active;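 active = mean replicate inhibition above about 25%, with every replicate also reaching it, limit read from the data, passing the limit was not always enough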
ERAP1 inh: inhibitors of human ERAP1 aminopeptidase; Q9NZ08; recombinant ERAP1, Leu-AMC fluorescence, 60 min; inhibition, % at 10.7 µM; 0.15% of 340,000 active;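 active = mean replicate inhibition of at least 30%, or all replicates individually reaching that 30% level; inactive = mean below 30% and not every replicate reaching it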
PDI turbidity: blocks human protein disulfide isomerase activity | P07237 | PDI insulin aggregation turbidity, A650, 90 min | 0.052% of 350,000 active | inhibition, % at 10 µM | AID 588391;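 active = mean inhibition across replicates of 30% or more, whatever share of single replicates reach that level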
Target sequence (P07237 whole entry, looked up): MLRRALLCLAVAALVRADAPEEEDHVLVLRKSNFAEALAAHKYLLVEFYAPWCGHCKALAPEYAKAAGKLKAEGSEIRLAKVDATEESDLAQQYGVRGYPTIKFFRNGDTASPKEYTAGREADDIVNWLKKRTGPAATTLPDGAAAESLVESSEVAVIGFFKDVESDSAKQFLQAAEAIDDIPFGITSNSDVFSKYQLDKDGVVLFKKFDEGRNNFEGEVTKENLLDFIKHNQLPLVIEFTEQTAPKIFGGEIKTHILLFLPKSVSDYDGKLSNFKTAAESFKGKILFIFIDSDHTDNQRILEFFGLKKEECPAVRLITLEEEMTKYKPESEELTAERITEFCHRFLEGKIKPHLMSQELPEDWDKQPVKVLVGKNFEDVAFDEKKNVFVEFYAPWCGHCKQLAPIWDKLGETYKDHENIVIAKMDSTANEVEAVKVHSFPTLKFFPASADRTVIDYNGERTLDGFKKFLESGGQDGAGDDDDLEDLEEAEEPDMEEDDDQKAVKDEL
CAL PDZ FP-1: blocks peptide binding to the human CAL PDZ domain. Q9HD26. purified CAL PDZ, TMR-peptide fluorescence polarization, 1 h. inhibition, % at 24.9 µM. 0.92% of 300,000 active;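 active = mean inhibition of at least 30% with at least half of replicates also reaching 30%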
CAL PDZ FP-2: blocks peptide binding to human CAL PDZ domain | 0.02% of 330,000 active | purified CAL PDZ, TMR-peptide fluorescence polarization, 1 h | inhibition, % at 20 µM | Q9HD26;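 active = highest replicate inhibition of at least 40%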
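Material – purified CerCALP PDZ construct · Detection – FP readout, S and P plane fluorescence · Measure – percent inhibition from loss of millipolarization · Controls – unlabelled peptide for full inhibition, DMSO wells as neutral · Probe or stimulus – TMR-labelled reporter peptide T*-PRC34 bound in PDZ groove · Times – 1 h at RT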
Each line names hits and unclear results; the compound was inactive in the other large screens.

Cc1ccnc(NC(=O)c2ccc(Br)s2)c1	CAL PDZ FP-1 63 (no result: CAL PDZ FP-2)
O=C(NNS(=O)(=O)c1ccc(F)cc1)C1CC(c2cccnc2)=NO1 (centres undefined)	CAL PDZ FP-1 74
O=c1c2ccccc2sn1-c1ccc(F)cc1	ERAP1 inh 52
C[C@@H]1CN([C@H](C)CO)C(=O)Cc2cc(NC(=O)NC3CCCCC3)ccc2O[C@H]1CN(C)C(=O)NC1CCCCC1	none (no result: Rin1 Abl inh, PDI turbidity, CAL PDZ FP-1, CAL PDZ FP-2)
COc1ccccc1CN(C)C(=O)c1cc(-c2cc(OC)c(OC)c(OC)c2)nc2ccccc12	CAL PDZ FP-1 58
COc1cccc(C(=O)NNC(=S)NC2CCCCC2)c1	none (no result: ERp5 block, ERAP1 inh)
CCCc1cc(C(=O)N2CCCC(Cc3cccc(Cl)c3)(C(=O)OCC)C2)n(C)n1 (centres undefined)	none
Cc1ccc(N2CCN(CCCCN3C(=O)C4CCCN4C3=O)CC2)cc1 (centres undefined)	CAL PDZ FP-1 63 (no result: ERp5 block, ERAP1 inh)
CCOC(=O)C1(Cc2ccccc2)CCCN(C(=O)c2ccc(-n3ccnc3)cc2)C1 (centres undefined)	CAL PDZ FP-1 38
COc1cc(-c2cc(C(=O)N(C)Cc3ccccc3)c3ccccc3n2)cc(OC)c1OC	none
CCOC(=O)C1(Cc2cccc(Cl)c2)CCCN(C(=O)c2ccnn2C)C1 (centres undefined)	CAL PDZ FP-1 41
CO[C@H](CN(C)S(=O)(=O)c1cccc(Cl)c1)[C@H](C)CN(C(=O)Nc1ccccc1F)[C@H](C)CO	none (no result: Rin1 Abl inh, PDI turbidity, CAL PDZ FP-1, CAL PDZ FP-2)
COC(=O)c1cccc(-n2sc3ccccc3c2=O)c1	ERAP1 inh 86
CCCNC(=O)N1CC[C@@H]2[C@H]1c1cc(-c3ccccc3)ccc1N(C)[C@H]2CO	none (no result: Rin1 Abl inh, PDI turbidity, CAL PDZ FP-1, CAL PDZ FP-2)
CNCCCNC(=O)c1ccc(/C=N/O)nc1	none
C=CCn1c(O)c(/C=C2\C=NN=C2c2ccccc2)sc1=S	CAL PDZ FP-1 52 (no result: ERAP1 inh)
COC(=O)c1cccc(N2CCCC2=O)c1	none
O=c1c2cc(F)ccc2sn1-c1ccccc1Cl	ERAP1 inh 61 (no result: CAL PDZ FP-1, CAL PDZ FP-2)
C[N+](C)(C)CCCNC(=O)c1ccc(/C=N/O)nc1	ERAP1 inh 109
COc1cc2ccc(=O)oc2cc1O	ERAP1 inh 74 (no result: PDI turbidity)
C/C=C/c1ccc2c(c1)O[C@@H](CN(C)S(C)(=O)=O)[C@@H](C)CN([C@@H](C)CO)S2(=O)=O	none (no result: Rin1 Abl inh, PDI turbidity, CAL PDZ FP-1, CAL PDZ FP-2)
O=C(O)c1cncc(C#Cc2ccccc2)c1	none
COc1ccc(S(=O)(=O)N[C@H]2CC[C@H](CCn3cc(-c4cccc(F)c4)nn3)O[C@@H]2CO)cc1	none (no result: Rin1 Abl inh, ERAP1 inh, PDI turbidity, CAL PDZ FP-1, CAL PDZ FP-2)
COc1cc(OC)cc(C(=O)NNC(=S)NC2CC2)c1	CAL PDZ FP-1 57
COc1ccc(-c2ncc(CN3CCN(CCC(C)C)C(CCO)C3)cn2)cc1 (centres undefined)	CAL PDZ FP-1 93
COc1cc([N+](=O)[O-])cc(/C=N/NC(=O)Cn2cncn2)c1O	CAL PDZ FP-1 48
O=C(NNS(=O)(=O)c1ccccc1)C1CC(c2cccnc2)=NO1 (centres undefined)	none
O=C1CSC(c2ccc([N+](=O)[O-])cc2)N1CCN1CCCCC1 (centres undefined)	CAL PDZ FP-1 44
COCC(=O)N1[C@H](C#N)[C@@H](c2ccccc2C2=CCCCC2)[C@@H]1CO	none (no result: Rin1 Abl inh, PDI turbidity, CAL PDZ FP-1, CAL PDZ FP-2)
O=C(NC(=S)Nc1ccccc1)c1cncc(C#Cc2ccccc2)c1	CAL PDZ FP-1 45
COc1cc([N+](=O)[O-])cc(/C=N/NC(=O)CSc2ccccn2)c1O	none
COc1ccc(-c2cc(C(=O)NCc3ccco3)c3ccccc3n2)cc1OC	CAL PDZ FP-1 69
COc1ccc(S(=O)(=O)N(C)C[C@H]2Oc3ccc(NC(=O)Nc4ccccc4)cc3CC(=O)N([C@@H](C)CO)C[C@H]2C)cc1	none (no result: Rin1 Abl inh, PDI turbidity, CAL PDZ FP-1, CAL PDZ FP-2)
CCCn1c(O)c(/C=C2\C=NN=C2c2ccccc2)sc1=S	none (no result: ERp5 block, ERAP1 inh, CAL PDZ FP-1)
COc1ccc(-c2cnc3c(c2)C(=O)N([C@@H](C)CO)C[C@@H](C)[C@H](CN(C)S(C)(=O)=O)O3)cc1	none (no result: Rin1 Abl inh, PDI turbidity, CAL PDZ FP-1, CAL PDZ FP-2)
O=C1C2CCCN2C(=O)N1CCCCN1CCN(c2ccc(F)cc2)CC1 (centres undefined)	none
C[C@H]1CCCCO[C@H](CN(C)C)[C@@H](C)CN([C@@H](C)CO)C(=O)c2cc(NC(=O)Nc3ccccc3)ccc2O1	none (no result: Rin1 Abl inh, PDI turbidity, CAL PDZ FP-1, CAL PDZ FP-2)
COc1cccc(-c2cc(C(=O)NCc3ccco3)c3ccccc3n2)c1	none
CCc1ccc(/C=C(\Cl)c2nc3cc(Cl)ccc3c(=O)[nH]2)cc1	CAL PDZ FP-1 53 (no result: ERp5 block, ERAP1 inh)
